Assays:
[1] = Cytotoxicity against human HepG2 cells assessed as cell viability at 100 uM after 48 hrs by MTT assay; assay type: cell-based; settings: read-out: Activity
How it was run: (§1)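 J774 A.1 cells were grown in DMEM and HepG2 in MEM, each with 10% FBS, penicillin, streptomycin and 2 mM L-glutamine, at 37 °C in 5% CO2. Seeded at 1-5·10^4 cells/well with half-log diluted compounds, 1% DMSO final, for 48 h. MTT was added to 0.5 mg/mL final for 3-4 h, solubilized in 50% DMSO/50% EtOH, and read at 570 nm. Background came from Triton X-100 lysed wells, and viability was taken relative to untreated controls.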

[2] = tested on: Hydroxyapatite; test: Binding affinity to bone mineral hydroxyapatite assessed as adsorbed level at 100 uM after 2 hrs by UV-spectrophotometric analysis
How it was run: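 Duplicate 5 ml aliquots of 100 μM bisphosphonic acid in 50 mM Tris-HCl pH 7.5, stirred with 4 mg hydroxyapatite at 37 °C for 2 h. After centrifugation (10 min, 8000 rpm) and 0.22 μm filtration, supernatant absorbance was quantified against calibration lines.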

[3] = target: 72 kDa type IV collagenase (Homo sapiens, UniProt P08253); test: Inhibition of APMA-activated recombinant human MMP2 using Mca-Pro-Leu-Gly-Leu-Dpa-Ala-Arg-NH2 as substrate incubated for 30 mins prior to substrate addition measured after 2 to 4 hrs by fluorometric assay
Chain of 72 kDa type IV collagenase (P08253 whole entry): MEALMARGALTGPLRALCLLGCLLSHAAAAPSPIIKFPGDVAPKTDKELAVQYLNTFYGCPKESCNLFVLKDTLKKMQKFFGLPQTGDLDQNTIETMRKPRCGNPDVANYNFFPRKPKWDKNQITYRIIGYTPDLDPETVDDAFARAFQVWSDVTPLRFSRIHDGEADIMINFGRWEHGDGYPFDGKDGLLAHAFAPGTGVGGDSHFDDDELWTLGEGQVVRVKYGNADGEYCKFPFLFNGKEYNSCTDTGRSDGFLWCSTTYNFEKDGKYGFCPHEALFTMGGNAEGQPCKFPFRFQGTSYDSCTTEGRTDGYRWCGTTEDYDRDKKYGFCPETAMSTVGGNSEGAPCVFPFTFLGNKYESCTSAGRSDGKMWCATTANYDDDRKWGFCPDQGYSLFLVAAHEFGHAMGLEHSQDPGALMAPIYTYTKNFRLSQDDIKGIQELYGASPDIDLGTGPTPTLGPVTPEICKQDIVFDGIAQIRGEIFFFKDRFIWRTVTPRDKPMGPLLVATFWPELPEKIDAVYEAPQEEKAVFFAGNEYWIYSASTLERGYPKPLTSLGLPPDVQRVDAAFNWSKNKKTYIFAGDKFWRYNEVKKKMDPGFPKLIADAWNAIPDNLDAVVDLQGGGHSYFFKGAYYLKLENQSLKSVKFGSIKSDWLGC
How it was run: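 Human pro-MMP-2 was activated with 2 mM APMA for 1 h at 37 °C. Enzyme and inhibitor (six concentrations, 0.1 nM–100 μM) were preincubated 30 min at 25 °C in Tris-HCl pH 7.5 buffer with NaCl, CaCl2, ZnCl2, Brij-35 and 1% DMSO. Substrate was added to 2.5 μM final, run 2–4 h at 37 °C, and stopped with 3% acetic acid. Fluorescence read at ex 340/em 405 nm, in triplicate; IC50 from percent inhibition versus no-inhibitor controls.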

[4] = target: Matrix metalloproteinase-9 (Homo sapiens, UniProt P14780); test: Inhibition of MMP9 catalytic domain (unknown origin) using Mca-Pro-Leu-Gly-Leu-Dpa-Ala-Arg-NH2 as substrate incubated for 30 mins prior to substrate addition measured after 2 to 4 hrs by fluorometric assay
Chain of Matrix metalloproteinase-9 (P14780 whole entry, the tested form may be a part): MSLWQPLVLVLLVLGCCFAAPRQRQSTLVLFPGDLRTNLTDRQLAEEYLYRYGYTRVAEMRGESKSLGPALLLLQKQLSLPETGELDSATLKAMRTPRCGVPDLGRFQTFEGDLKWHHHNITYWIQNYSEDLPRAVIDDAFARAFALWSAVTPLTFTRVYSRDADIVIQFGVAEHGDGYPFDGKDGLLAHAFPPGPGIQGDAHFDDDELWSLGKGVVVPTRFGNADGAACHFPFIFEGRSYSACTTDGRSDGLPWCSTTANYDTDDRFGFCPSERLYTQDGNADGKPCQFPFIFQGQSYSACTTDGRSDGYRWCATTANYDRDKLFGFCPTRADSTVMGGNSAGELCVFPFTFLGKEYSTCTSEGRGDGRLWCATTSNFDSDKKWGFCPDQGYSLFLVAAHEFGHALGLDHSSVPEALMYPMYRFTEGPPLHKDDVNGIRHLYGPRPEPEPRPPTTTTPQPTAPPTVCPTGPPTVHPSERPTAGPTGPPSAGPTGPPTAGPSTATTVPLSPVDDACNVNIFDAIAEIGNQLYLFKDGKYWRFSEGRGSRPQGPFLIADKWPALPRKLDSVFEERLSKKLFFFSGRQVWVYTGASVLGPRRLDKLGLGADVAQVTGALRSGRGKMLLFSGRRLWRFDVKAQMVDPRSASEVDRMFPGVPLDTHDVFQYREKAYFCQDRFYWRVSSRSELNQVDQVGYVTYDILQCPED
How it was run: (§2)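 Catalytic domains of MMP-8, MMP-9 or MMP-14 were preincubated 30 min at 25 °C with inhibitor (six concentrations, 0.1 nM–100 μM) in 50 mM Tris-HCl pH 7.5, 200 mM NaCl, 1 mM CaCl2, 1 μM ZnCl2, 0.05% Brij-35, 1% DMSO. Substrate was added to 2.5 μM final for 2–4 h at 37 °C, then acetic acid stop. Fluorescence read at 340/405 nm, in triplicate; IC50 fitted from percent inhibition.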

[5] = target: Matrix metalloproteinase-14 (Homo sapiens, UniProt P50281); test: Inhibition of MMP14 catalytic domain (unknown origin) using Mca-Pro-Leu-Gly-Leu-Dpa-Ala-Arg-NH2 as substrate incubated for 30 mins prior to substrate addition measured after 2 to 4 hrs by fluorometric assay; how it was run: as §2
[6] = Cytotoxicity against mouse J774A1 cells assessed as cell viability at 100 uM after 48 hrs by MTT assay; assay type: functional; settings: J774.A1, 48 h, read-out: Activity; how it was run: as §1
[7] = target: Neutrophil collagenase (Homo sapiens, UniProt P22894); test: Inhibition of MMP8 catalytic domain (unknown origin) using Mca-Pro-Leu-Gly-Leu-Dpa-Ala-Arg-NH2 as substrate incubated for 30 mins prior to substrate addition measured after 2 to 4 hrs by fluorometric assay; how it was run: as §2
Chain of Neutrophil collagenase (P22894 whole entry, the tested form may be a part): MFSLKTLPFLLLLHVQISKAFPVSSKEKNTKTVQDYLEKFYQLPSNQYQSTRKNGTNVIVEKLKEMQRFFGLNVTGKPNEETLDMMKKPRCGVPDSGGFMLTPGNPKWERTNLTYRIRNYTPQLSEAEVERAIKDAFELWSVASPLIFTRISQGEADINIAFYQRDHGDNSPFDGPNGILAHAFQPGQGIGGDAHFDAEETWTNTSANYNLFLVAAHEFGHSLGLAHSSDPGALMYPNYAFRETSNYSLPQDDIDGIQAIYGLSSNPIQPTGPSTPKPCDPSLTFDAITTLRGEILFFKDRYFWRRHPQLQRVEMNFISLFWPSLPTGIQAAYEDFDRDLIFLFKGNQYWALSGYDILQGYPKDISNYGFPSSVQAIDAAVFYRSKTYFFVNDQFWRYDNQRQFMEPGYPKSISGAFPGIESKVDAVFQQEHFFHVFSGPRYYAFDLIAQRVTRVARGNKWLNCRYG

SMILES | viability at 48 h, 100 µM [1] [%] | Activity [2] [%] | IC50 [3] [µM] | IC50 [4] [µM] | IC50 [5] [µM] | viability at 100 µM [6] [%] | IC50 [7] [µM]
O=P(O)(O)C(Nc1ccc(Oc2ccccc2)cc1)P(=O)(O)O | 105 | 66.2 | 2.8 | > 100 | 43 | 44 | 44
O=P(O)(O)C(Nc1cccc(C(F)(F)F)c1)P(=O)(O)O | 83 | 50.3 | 20.8 | > 100 | > 100 | 62 | > 100
O=P(O)(O)C(Nc1ccccc1)P(=O)(O)O [(PHENYLAMINO)METHYLENEDIPHOSPHONIC ACID] | 96 | 58 | > 100 | > 100 | > 100 | 68 | > 100
Cc1ccc(NC(P(=O)(O)O)P(=O)(O)O)cc1 [(P-TOLYLAMINO)METHYLENEDIPHOSPHONIC ACID] | 104 | 23.9 | > 100 | > 100 | > 100 | 83 | 36
O=P(O)(O)C(Nc1ccc(C(F)(F)F)cc1)P(=O)(O)O | 100 | 42.5 | 15 | > 100 | > 100 | 53 | > 100
O=P(O)(O)C(Nc1ccc(Br)cc1)P(=O)(O)O | 94 | 49 | 6 | 30 | 3.9 | 81 | 2.4
O=P(O)(O)C(Nc1cccc2ccccc12)P(=O)(O)O | 98 | 51.6 | 6.4 | 6 | 69 | 33 | 61
O=[N+]([O-])c1ccc(NC(P(=O)(O)O)P(=O)(O)O)cc1 | 84 | 76 | 20 | 20 | 26 | 76 | 15
O=P(O)(O)C(Nc1ccc(Cl)c(Cl)c1)P(=O)(O)O [3,4-DICHLOROPHENYLAMINOMETHYLENEBISPHOSPHONIC ACID] | 98 | 53.5 | > 100 | > 100 | 20 | 81 | 25.5
O=P(O)(O)C(Nc1ccc(-c2ccccc2)cc1)P(=O)(O)O | 88 | 60 | > 100 | > 100 | 33.5 | 36 | 30
O=P(O)(O)C(O)(Cn1ccnc1)P(=O)(O)O [ZOLEDRONIC ACID] | – | – | 7 | 52 | 12.6 | – | 17.6
O=P(O)(O)C(Nc1ccc(O)cc1)P(=O)(O)O | 101 | 88 | 6.6 | > 100 | > 100 | 19.5 | > 100

— ChEMBL document CHEMBL2439950, “Arylamino methylene bisphosphonate derivatives as bone seeking matrix metalloproteinase inhibitors” (Bioorg Med Chem, 2013)
